Publication PMC3590405 (European Journal of Nuclear Medicine and Molecular Imaging, 2013)

How the values were obtained:
[1] = cited from earlier work
[2] = molecular target: synthetic Aβ(1-40) amyloid fibrils (Homo sapiens, UniProt P05067); experiment: Competition binding against [3H]PIB on Aβ; settings: [3H]PIB 3 nM, Aβ(1-40) fibrils
[3] = molecular target: Aβ(1-42) amyloid fibrils (Homo sapiens, UniProt P05067); experiment: Competition binding against [3H]PIB on Aβ; settings: [3H]PIB 3 nM, Aβ(1-42) fibrils
[4] = tested on: amyloid-β plaques; experiment: In vitro autoradiography on human AD brain sections; assay type: binding; settings: white matter
In short: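 Cryo-cut 10 μm post-mortem AD cortical sections preincubated in 50 mM Tris (pH 7.4) at room temperature, then 30 min with 3 nM [3H]ligand in Tris buffer. Optical densities (digital light units/mm²) read in grey and white matter ROIs. Subcortical white matter signal taken as nonspecific binding. Signal-to-noise = (grey − white)/white.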

[5] = Brain time-activity curves in human PET; assay type: in vivo; settings: after intravenous injection
In short: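 [11C]radioligand in sterile disodium phosphate-buffered saline (pH 7.4), filtered, given as an IV bolus to control subjects and mild–moderate AD patients. Dose for the AZD2995 radioligand was 410 ± 18 MBq (620 ± 486 GBq/μmol). List-mode PET ran 93 min (38 frames), with PSF-modelled iterative reconstruction. Brain radioactivity was expressed as percent injected activity over time.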

[6] = molecular target: amyloid-β (Homo sapiens, UniProt P05067); experiment: Human PET, DVR by reference Logan with cerebellum as reference; assay type: in vivo; settings: for DVR (mean ± SD), anterior cingulate cortex / DVR (mean ± SD), grey matter / DVR (mean ± SD), hippocampus / DVR (mean ± SD), lateral temporal cortex / DVR (mean ± SD), parietal cortex / DVR (mean ± SD), posterior cingulate cortex / DVR (mean ± SD), prefrontal cortex / DVR (mean ± SD), white matter: refLogan
In short: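 IV bolus [11C]radioligands in controls and AD patients; ROIs manually drawn on 1.5-T T1 MRI, cortical ROIs restricted to segmented grey matter. Reference Logan used cerebellar cortex (white matter and vermis excluded) as reference. Six linear-phase frames: 13–45 min for AZD2995, 30–60 min for AZD2184. DVR = target/cerebellum V T. Groups compared by Mann–Whitney U (p < 0.05) and pooled-SD effect size.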

[7] = tested on: amyloid-β plaques and neurofibrillary tangles; settings: AD patients; cited from earlier work
[8] = read-out: IC50, inhibition of [3H]PIB binding
[9] = AD patients vs control subjects, DVR

Sequence of amyloid-β (P05067 672-711 limits assumed): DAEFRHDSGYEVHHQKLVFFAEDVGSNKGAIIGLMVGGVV
Sequence of Aβ(1-42) amyloid fibrils (P05067 672-713): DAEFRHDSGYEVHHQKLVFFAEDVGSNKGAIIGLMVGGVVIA
Sequence of synthetic Aβ(1-40) amyloid fibrils (P05067 672-711): as the sequence (P05067 672-711 limits assumed) above

Compound: CNc1ccc(-c2nc3ccc(O)cc3s2)cn1 [AZD2184]
- logD [1]: 1.8

Compound: CNc1ccc(-c2nc3ccc(O)cc3o2)cn1 [AZD2995]
- pIC50, inhibition of [3H]PIB binding [2]: 6.77 ± 0.02
- IC50 [2, 8]: 170 nM
- pIC50, inhibition of [3H]PIB binding [3]: 6.69 ± 0.05
- IC50 [3, 8]: 204 nM
- logD [1]: 1.3

Compound: [3H]C([3H])([3H])Nc1ccc(-c2nc3ccc(O)cc3s2)cc1 [[^3H]PIB]
- nonspecific binding and background, rank order [4]: highest

Compound: [11CH3]Nc1ccc(-c2nc3ccc(O)cc3s2)cn1 [[^11C]AZD2184]
- time to peak of total radioactivity in brain [5]: at the same time
- radioactivity in the brain at peak ([5]; % of injected radioactivity): 3.0–3.5%
- Effect size, anterior cingulate cortex [6, 9]: 8.52
- Effect size, grey matter [6, 9]: 4.89
- Effect size, hippocampus [6, 9]: 1.73
- Effect size, lateral temporal cortex [6, 9]: 5.00
- Effect size, parietal cortex [6, 9]: 5.26
- Effect size, posterior cingulate cortex [6, 9]: 6.34
- Effect size, prefrontal cortex [6, 9]: 5.82
- Effect size, white matter [6, 9]: 2.67
- DVR (mean ± SD), anterior cingulate cortex ([6]; AD patients): 1.97 ± 0.15
- DVR (mean ± SD), grey matter ([6]; AD patients): 1.72 ± 0.17
- DVR (mean ± SD), hippocampus ([6]; AD patients): 1.11 ± 0.10
- DVR (mean ± SD), lateral temporal cortex ([6]; AD patients): 1.94 ± 0.22
- DVR (mean ± SD), parietal cortex ([6]; AD patients): 2.07 ± 0.25
- DVR (mean ± SD), posterior cingulate cortex ([6]; AD patients): 2.10 ± 0.18
- DVR (mean ± SD), prefrontal cortex ([6]; AD patients): 2.13 ± 0.23
- DVR (mean ± SD), white matter ([6]; AD patients): 1.25 ± 0.05
- DVR (mean ± SD), anterior cingulate cortex ([6]; control subjects): 0.92 ± 0.02
- DVR (mean ± SD), grey matter ([6]; control subjects): 1.05 ± 0.05
- DVR (mean ± SD), hippocampus ([6]; control subjects): 0.95 ± 0.08
- DVR (mean ± SD), lateral temporal cortex ([6]; control subjects): 1.03 ± 0.05
- DVR (mean ± SD), parietal cortex ([6]; control subjects): 1.04 ± 0.04
- DVR (mean ± SD), posterior cingulate cortex ([6]; control subjects): 1.17 ± 0.02
- DVR (mean ± SD), prefrontal cortex ([6]; control subjects): 1.04 ± 0.04
- DVR (mean ± SD), white matter ([6]; control subjects): 1.08 ± 0.13

Compound: CC(=C(C#N)C#N)c1ccc2cc(N(C)CC[18F])ccc2c1 [[^18F]FDDNP]
- specific binding signal compared to other amyloid radioligands [7]: ninefold lower
